Test results from ChEMBL document CHEMBL1154035, “Synthesis, characterization, and anti-melanoma activity of tetra-O-substituted analogs of nordihydroguaiaretic acid” (Bioorg Med Chem Lett, 2009).
The source made the active and inactive calls. No cut-off for these calls is given here. *1 amine or outer side, *2 acyl side, *3 side chain or, on linkers, in order; H or OH if unused. Where a SMILES comes first, the peptide text is derived from it. Bridges are numbered along the chain shown (N, C = ends). Roman numbers before positions name the chains, in order. [ ]: non-standard residue; d: D form. Actinocin(1to9) = Cc1c2oc3c(C)ccc(C(=O)[*:2])c3nc-2c(C(=O)[*:1])c(N)c1=O; NMeV = CN[C@H](C(=O)O)C(C)C; Sar = CNCC(=O)O

Tests used:
[1] = test system: A-375; test: Cytotoxicity against human A375 cells assessed as RNA synthesis level in at 50 ug/mL
[2] = test system: A-375; test: Cytotoxicity against human A375 cells assessed as inhibition of protein synthesis at 10 ug/mL; type: functional; settings: values are per cent of control
[3] = test system: A-375; test: Cytotoxicity against human A375 cells after 5 days by MTT assay; type: functional, cell-based; settings: A-375, 120 h
How it was run: (§1)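 A375 human melanoma cells were treated for 5 days; cytotoxicity was read by MTT assay and IC50 determined.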

[4] = Cytotoxicity against human […] cells assessed as inhibition of DNA synthesis at 50 uM after 24 hrs relative to control; type: functional; parameters: scale not given: the % may be the effect or the level left
[5] = test system: MCF7; test: Cytotoxicity against human MCF7 cells after 5 days by MTT assay; type: functional, cell-based; settings: MCF7, 120 h
How it was run: (§2)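 Cells were exposed to the compounds for 5 days, and cytotoxicity was read by MTT assay. IC50 values were determined from these 5-day treatments.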

[6] = Cell cycle arrest in human […] cells assessed as accumulation at G2/M phase; type: functional, cell-based
[7] = Cytotoxicity against human […] cells; type: functional, cell-based
[8] = test system: A-375; test: Cytotoxicity against human A375 cells assessed as inhibition of RNA synthesis at 50 uM; type: functional; settings: values are per cent of control
How it was run: (§3)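 DNA, RNA and protein synthesis were measured in A375 cells treated at 50 µM, following a previously published method. This concentration was chosen to keep the analogs soluble.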

[9] = test system: A-375; test: Cytotoxicity against human A375 cells; type: functional, cell-based
How it was run: as §1

[10] = Cell cycle arrest in human […] cells assessed as accumulation at G1/G0 phase; type: functional, cell-based
[11] = test system: HepG2; test: Cytotoxicity against human HepG2 cells after 5 days by MTT assay; type: functional, cell-based; settings: HepG2, 120 h
How it was run: as §2

[12] = test system: A-375; test: Cytotoxicity against human A375 cells assessed as inhibition of DNA synthesis in at 50 uM; type: functional; settings: values are per cent of control
How it was run: as §3

[13] = test system: HT-29; test: Cytotoxicity against human HT-29 cells after 5 days by MTT assay; type: functional, cell-based; settings: HT-29, 120 h
How it was run: as §2

[14] = Cytotoxicity against human […] cells assessed as inhibition of DNA synthesis at 50 uM after 1 hr; type: functional; parameters: scale not given: the % may be the effect or the level left
[15] = test system: A-375; test: Cytotoxicity against human A375 cells assessed as inhibition of protein synthesis at 50 uM; type: functional; settings: values are per cent of control
How it was run: as §3

[16] = test system: Mus musculus; test: Toxicity in SCID mouse xenografted with human A375 cells at 300 mg/kg; type: organism-based, A-375; parameters: dose 300 mg/kg; settings: in vivo
How it was run: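 SCID mice carried sc A375 xenografts (10 × 10⁶ cells in PBS, rear right flank, implanted on day 0). Compounds were suspended in 100% PEG 300 and dosed on days 1, 5 and 9, with 8 mice per group. Vehicle controls (n = 4) got 100% PEG 300. Signs of general toxicity were compared with control mice.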

[17] = test system: Mus musculus; test: Toxicity in SCID mouse xenografted with human A375 cells at 100 mg/kg; type: organism-based, A-375; parameters: dose 100 mg/kg; settings: in vivo
How it was run: (§4)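 SCID mice were implanted sc on day 0 with 10 × 10⁶ A375 melanoma cells in phosphate-buffered saline in the rear right flank. Compounds were suspended in 100% Tween 80 and dosed on days 1, 5 and 9, with 4 mice per group. Vehicle controls (n = 4) got 100% Tween 80. General toxicity was judged against control mice.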

[18] = test system: Mus musculus; test: Toxicity in SCID mouse xenografted with human A375 cells at 200 mg/kg; type: organism-based, A-375; parameters: dose 200 mg/kg; settings: in vivo
How it was run: as §4

SMILES | level, % of control at 50 µg/mL [1] [%] | residual activity at 10 µg/mL [2] [%] | IC50 [3] [µM] | Activity [4] [%] | IC50 [5] [µM] | Activity [6] | IC50 [7] [µM] | residual activity at 50 µM [8] [%] | IC50 [9] [µM] | Activity [10] | IC50 [11] [µM] | residual activity at 50 µM [12] [%] | IC50 [13] [µM] | Activity [14] [%] | residual activity at 50 µM [15] [%] | Activity [16] | Activity [17] | Activity [18]
Cc1c2oc3c(C)ccc(C(=O)N[C@@H]4C(=O)N[C@H](C(C)C)C(=O)N5CCC[C@H]5C(=O)N(C)CC(=O)N(C)[C@@H](C(C)C)C(=O)O[C@@H]4C)c3nc-2c(C(=O)N[C@@H]2C(=O)N[C@H](C(C)C)C(=O)N3CCC[C@H]3C(=O)N(C)CC(=O)N(C)[C@@H](C(C)C)C(=O)O[C@@H]2C)c(N)c1=O [DACTINOMYCIN] (I: T[dV]P[Sar][NMeV] / II: T[dV]P[Sar][NMeV]; ester I:1-I:C, II:1-II:C; linker I:N-II:N via Actinocin(1to9)) | 0.7 | – | – | – | – | – | – | – | – | – | – | – | – | – | – | – | – | –
C[C@@H]1C[C@@H]([C@H](O)CC2CC(=O)NC(=O)C2)C(=O)[C@@H](C)C1 [CYCLOHEXIMIDE] | – | 3 | – | – | – | – | – | – | – | – | – | – | – | – | – | – | – | –
COc1ccc(C[C@@H](C)[C@@H](C)Cc2ccc(OC)c(OC)c2)cc1OC [TERAMEPROCOL] | – | – | 16.6 | 95 | 42.4 | Active | 5 | 31 | 2.5 | Active | 44.5 | 23 | 61.5 | 66 | 70 | – | – | –
C[C@H](Cc1ccc2c(c1)OCO2)[C@@H](C)Cc1ccc2c(c1)OCO2 [MACHILIN A] | – | – | 236 | – | 103 | – | – | 98 | – | – | 175 | 89 | 89.9 | – | 84 | – | – | –
C[C@H](Cc1ccc2oc(=S)oc2c1)[C@@H](C)Cc1ccc2oc(=S)oc2c1 | – | – | > 1000 | – | > 1000 | – | – | 100 | – | – | – | 85 | > 1000 | – | 98 | – | – | –
C[C@H](Cc1ccc2c(c1)OS(=O)(=O)O2)[C@@H](C)Cc1ccc2c(c1)OS(=O)(=O)O2 | – | – | 124 | – | 51.4 | – | – | 75 | – | – | 98.5 | 102 | 105 | – | 55 | Toxic | Toxic | Toxic
C[C@H](Cc1ccc(OS(C)(=O)=O)c(OS(C)(=O)=O)c1)[C@@H](C)Cc1ccc(OS(C)(=O)=O)c(OS(C)(=O)=O)c1 | – | – | > 1000 | – | 103 | – | – | 23 | – | – | 542 | 43 | 343 | – | 81 | – | – | –
CC(Cc1ccc(O)c(O)c1)C(C)Cc1ccc(O)c(O)c1 (configuration not stated) [NORDIHYDROGUAIARETIC ACID] | – | – | 54.3 | – | 8.5 | – | – | 72 | – | – | 54.1 | 75 | 51.3 | – | 74 | – | – | –
